The nature of series [1]: folding enthalpy; higher = less favourable; fluorescence melt of hairpins on a sequencing array, two-state fit. As to conditions: sodium 0.088 M. The procedure, abridged:
(§1)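 Bootstrapped two-state fits yielded melting temperature and folding enthalpy for library hairpins. Cy3 fluorescence, with annealed Cy3 and quencher oligos, was imaged on a sequenced MiSeq flow cell in 50 mM Na-HEPES pH 8.0, 25 mM NaCl in 2.5 °C steps up to 60 °C, and normalised to pre-quench Cy3 and to control constructs. Four replicates were combined by inverse variance, and fitted temperatures were raised by 9.35 °C to match UV melts.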

The nature of series [2]: melting temperature; fluorescence melt of hairpins on a sequencing array, two-state fit, raised by 9.35 °C to match UV melts. As to conditions: sodium 0.088 M. In outline: as §1

Take GCACGGCGAAAGCAGGGC ((.(.((....)).).)): in series [1], the folding enthalpy is -36 kcal/mol. Moreover, in series [2], the Tm was 65.8 °C.
Consider GAGCGCGAAAGCGTCCTC ((((((....)))..))), for which the folding enthalpy in series [1] was -10 kcal/mol. Besides, the Tm in series [2] is 42.2 °C.
For GCGAAGCGAAAGCTACGC (((.(((....))).))), in that order: -40.4 kcal/mol and 55 °C.
For GATCGATGATCGATC ((((((...)))))) the same measures were -22.2 kcal/mol and 50.7 °C.
For GGAGCCGAAAGGCCCTCC ((((((....)))..))), the folding enthalpy in series [1] was -12.8 kcal/mol. The Tm in series [2] is 64.6 °C.
For GAGTCCGAAAGGACCTC ((((((....))).))), in that order: -13.2 kcal/mol and 54.5 °C.
As for GCTCGCCGAAAGGCCAGC (((.(((....))).))), the folding enthalpy in series [1] was -18.1 kcal/mol. Moreover, the Tm in series [2] amounted to 50.5 °C.
For GATCTACGAAAGTATATC (((.(((....))).))), in that order: -22.4 kcal/mol and 32.5 °C.
As for GGCCGCGAAAGCGCAGCC ((((((....)))..))), the folding enthalpy in series [1] is -20.7 kcal/mol. The Tm in series [2] is 58.4 °C.
For GGTATACGAAAGTAACC (((.(((....)))))), in that order: -19.3 kcal/mol and 34.9 °C.
On to GTCCCAGGAAACCGGGAC (((((.(....).))))), for which the folding enthalpy in series [1] was -34.8 kcal/mol. Moreover, the Tm in series [2] was 53.2 °C.
Regarding GGAGGCGGAAACACCCCC ((.((.(....).)).)), the folding enthalpy in series [1] is -12.8 kcal/mol. Moreover, in series [2], the Tm was 26.6 °C.
Turning to GACGGGCCGAAAGGCGTC (((..(((....)))))), in series [1], the folding enthalpy was -15 kcal/mol. The Tm in series [2] is 48.8 °C.
For GCGTCAAAACGC ((((....)))), in that order: -21.2 kcal/mol and 51.6 °C.
For GGTGTCGAAAGACTACC ((((((....))).))) the same measures were -17.7 kcal/mol and 47.8 °C.
With GATCTTTAGCAAGATC ((((((....)))))), the folding enthalpy in series [1] is -28.2 kcal/mol. Moreover, the Tm in series [2] was determined as 37.1 °C.
For GTATCCGAAAGGATGTAC ((((((....)))..))), in that order: -11.5 kcal/mol and 36.7 °C.
For GGCACGGGAAACCGCACC ((..(((....)))..)) the same measures were -10.3 kcal/mol and 32.4 °C.
For GATCAAGGACTTGATC ((((((....)))))), in that order: -40 kcal/mol and 50.7 °C.
For the sequence GATCACAGATGTGATC ((((((....)))))), the folding enthalpy in series [1] is -37.8 kcal/mol. In series [2], the Tm is 56.8 °C.
For GTCCACGAAAGTGGGGAC ((((((....)))..))), in that order: -10.4 kcal/mol and 46.4 °C.
For CGGGCTCGGAAACGACCG (((..(((....)))))), in that order: -22.6 kcal/mol and 40.6 °C.
For GGCGTCGGAAACGATGCC (((.(((....))).))), in that order: -38.2 kcal/mol and 65.7 °C.
For GTTTGGGGAAACTCAGAC ((.((.(....).)).)), in series [1], the folding enthalpy was -9.8 kcal/mol. The Tm in series [2] was 27 °C.
For GATCTAACCGTAGATC ((((((....)))))) the same measures were -25.1 kcal/mol and 38 °C.
For GATCGAAGTATCGATC ((((((....)))))) the same measures were -31.7 kcal/mol and 50.9 °C.
For GTTGGGCGAAAGCCAAAC (((.(((....))).))) the same measures were -21.5 kcal/mol and 56.9 °C.
As for GATCTGGTACCAGATC ((((((....)))))), in series [1], the folding enthalpy was -37.8 kcal/mol. For the same sequence, the Tm in series [2] was found to be 56 °C.
GTACCTCGAAAGAGTTAC (((.(((....))).))): in series [1], the folding enthalpy was -27.9 kcal/mol. Moreover, in series [2], the Tm was determined as 35.3 °C.
Consider GCATCTCGAAAGAGGTGC (((.(((....))).))), for which the folding enthalpy in series [1] is -37.4 kcal/mol. The Tm in series [2] is 59.8 °C.
For GCCGTGCGAAAGCCCCGC ((.(.((....)).).)), in that order: -9.26 kcal/mol and 29.3 °C.
GATCATGGCCATGATC ((((((....)))))): the folding enthalpy in series [1] was -49.5 kcal/mol. Besides, the Tm in series [2] was determined as 56.3 °C.
For GGAGATGCGAAAGCATCC (((..(((....)))))), in that order: -8.76 kcal/mol and 46.6 °C.
For GCTACAGGAAACTATAGC ((((.((....)).)))), in that order: -12.1 kcal/mol and 31.7 °C.
For GATCTAATGTAGATC ((((((...)))))) the same measures were -25.5 kcal/mol and 36.6 °C.
As for CGCCAACGGAAACGTGCG (((..(((....)))))), in series [1], the folding enthalpy is -26 kcal/mol. In series [2], the Tm stood at 45.5 °C.
For GCGGAGCGAAAGCTCGGC ((.((((....)))).)) the same measures were -17.8 kcal/mol and 65.1 °C.

These data come from the array DNA melting data of Ke et al. (doi:10.1101/2024.01.08.574731).
